Experiment [1] has as its target T1, engineered LYS11 (ENG-LYS11) (Lotus japonicus, UniProt D3KTZ8).
T1 sequence (D3KTZ8 28-247): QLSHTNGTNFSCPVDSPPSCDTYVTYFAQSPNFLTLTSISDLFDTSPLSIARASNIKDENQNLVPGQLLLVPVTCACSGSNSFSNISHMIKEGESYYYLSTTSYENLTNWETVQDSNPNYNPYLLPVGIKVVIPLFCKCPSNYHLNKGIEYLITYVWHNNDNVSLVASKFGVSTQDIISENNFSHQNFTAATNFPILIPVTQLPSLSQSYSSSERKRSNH
Description: BLI binding of engineered LYS11 ectodomain. To be noted: ENG-LYS11, analyte 100 to 1.56 µM.

A further experiment addresses T2, NFR5 ectodomain (Lotus japonicus, UniProt Q70KR1).
T2 sequence (Q70KR1 29-242): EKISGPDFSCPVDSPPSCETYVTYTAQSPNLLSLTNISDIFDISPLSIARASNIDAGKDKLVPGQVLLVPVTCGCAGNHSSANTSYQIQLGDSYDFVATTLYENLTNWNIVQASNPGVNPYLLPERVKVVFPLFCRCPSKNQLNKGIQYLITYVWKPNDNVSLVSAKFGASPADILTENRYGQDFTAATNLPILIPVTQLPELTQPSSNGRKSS
Description: BLI binding of NFR5 ectodomain. To be noted: analyte 100 to 1.56 µM. (In general: Biolayer interferometry detects binding as a change in optical thickness at a sensor tip.)

A further experiment addresses T3, CERK1 (Arabidopsis thaliana, UniProt A8R7E6).
T3 sequence (A8R7E6 24-232 limits assumed): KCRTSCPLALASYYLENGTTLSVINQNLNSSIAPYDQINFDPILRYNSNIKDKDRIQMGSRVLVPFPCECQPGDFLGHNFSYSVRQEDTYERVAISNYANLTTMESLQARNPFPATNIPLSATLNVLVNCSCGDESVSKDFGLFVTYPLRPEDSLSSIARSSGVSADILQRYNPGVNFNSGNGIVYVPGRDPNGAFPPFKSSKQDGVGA
Description: BLI kinetics of CERK1 ectodomain binding to chitin fragment.

For another experiment, the target named is T4, NFP (Medicago truncatula, UniProt Q0GXS4).
T4 sequence (Q0GXS4 28-246): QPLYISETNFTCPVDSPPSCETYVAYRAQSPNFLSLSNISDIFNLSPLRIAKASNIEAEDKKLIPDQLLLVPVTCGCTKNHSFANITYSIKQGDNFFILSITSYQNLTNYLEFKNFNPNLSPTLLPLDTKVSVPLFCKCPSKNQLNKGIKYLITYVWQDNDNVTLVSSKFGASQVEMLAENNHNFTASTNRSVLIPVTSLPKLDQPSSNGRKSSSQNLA
Description: MST steady-state binding to fluorescently labeled NFP. To be noted: ligand 0.6 to 20,000 nM, NFP 12.5 to 50 nM. In a few lines: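 Microscale thermophoresis using NHS blue dye-labelled NFP ectodomain (insect cell-expressed) held at a constant 12.5–50 nM. Ligands were S. meliloti succinoglycan (EPS-I) and maltodextrin, each titrated from 0.6 to 20,000 nM. Steady-state binding signal was recorded.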

With `N[C@H]1[C@H](O[C@H]2[C@H](O)[C@@H](N)[C@H](O[C@H]3[C@H](O)[C@@H](N)[C@H](O[C@H]4[C@H](O)[C@@H](N)[C@H](O[C@H]5[C@H](O)[C@@H](N)C(O)O[C@@H]5CO)O[C@@H]4CO)O[C@@H]3CO)O[C@@H]2CO)O[C@H](CO)[C@@H](O)[C@@H]1O` (some centres unmarked) [CO5, chitopentaose], the Kd result in experiment [1] is listed as “completely lost the ability to bind”; at NFR5 ectodomain it was “does not bind”. The binding kinetics result at CERK1 is “fast association and dissociation rates”.
As to S. meliloti succinoglycan [EPS-I], the “binding to NFP” value on NFP is reported as “unable to bind”.
Still for that read-out and setting: with maltodextrin the entry was “unable to bind”.

The record behind these values is paper PMC8612216 (Proceedings of the National Academy of Sciences of the …, 2021).
